Rce1 inhib: yeast Rce1p protease inhibitors, primary screen, biochemical, fluorescence, cell-free homogeneous. CAAX prenyl protease 2 (Saccharomyces cerevisiae (strain ATCC 204508 / S288c)), Q03530. yeast membranes, quenched prenylated peptide cleavage fluorescence. calls only. 290,000 tested, 0.27% active. AID 2563, 2010;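 active = fall in fluorescence gain of 50% or more versus controls, with final raw signal at or below 3038400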;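 also: plate controls were neutral control wells for no effect and wells lacking membranes for full effect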
Target sequence (Q03530 whole entry, looked up): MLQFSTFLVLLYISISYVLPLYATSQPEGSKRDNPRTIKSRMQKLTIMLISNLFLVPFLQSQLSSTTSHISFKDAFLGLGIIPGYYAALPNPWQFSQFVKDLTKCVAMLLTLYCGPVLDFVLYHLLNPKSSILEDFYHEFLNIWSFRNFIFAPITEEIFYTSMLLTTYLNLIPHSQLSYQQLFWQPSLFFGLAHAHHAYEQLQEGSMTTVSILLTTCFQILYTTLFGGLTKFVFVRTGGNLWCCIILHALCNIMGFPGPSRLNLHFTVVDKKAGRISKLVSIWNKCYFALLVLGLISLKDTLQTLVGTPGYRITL
MIN6 prolif: inducers of MIN6 beta-cell proliferation, primary screen, ATP luminescence, uHTS; 330,000 tested, 0.29% active; MIN6 cells proliferation, ATPlite luminescence, 48 h; cells starved in 0.2% serum; 100% = growth in 10% serum; proliferation, % at 10 µM;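 active = compounds whose signal lies at least 3.5 SD above the mean of all wells on their plate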;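 also: 0% = DMSO-treated cells in low-serum medium and 100% = 10% serum control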
PG9 binder: binders of HIV-1 gp120 antibody PG9, primary screen, biochemical, TR-FRET; HIV-1 gp120 / PG9 antibody interaction; TR-FRET gp120-PG9 antibody binding; inhibition, % at 6.7 µM; 360,000 tested, 0.43% active; AID 624416, 2012; in the data active = inhibition above about 8.5%
CR mimetic SO: reduction of superoxide in aged yeast, primary screen, HTS | S. cerevisiae aged cells, superoxide DHE fluorescence; active compounds read low | 330,000 tested, 0.18% active | superoxide response (% of plate mean), % at 10 µM;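 active = superoxide response under a set limit, about three screen SD below normal, cut at about 65% in these data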;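 also: yeast aged for seven days with compound at 30 °C before DHE staining; 100% = average MFI of all compound-treated wells on the plate with controls excluded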
Rev-erbA mod: modulators of Rev-erb alpha DNA binding, primary screen, biochemical, FITC-DNA, fluorescence polarization, uHTS | Nuclear receptor subfamily 1 group D member 1 (Homo sapiens), P20393 | Rev-erbα–FITC-DNA binding, 90 min | activity, % at 10 µM | 370,000 tested, 0.79% active;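 active = activity above about 14%, limit read from the data; passing the limit was not always enough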;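 also: 0% = DMSO wells with 35 nM protein and 100% = DMSO wells with 750 nM protein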
UCH37 inh: inhibitors of human UCH37 deubiquitinase, primary screen, biochemical, Ub-AMC cleavage, fluorescence | Ubiquitin carboxyl-terminal hydrolase isozyme L5 (Homo sapiens), Q9Y5K5 | purified proteasome/UCH37 | inhibition, % (test concentration not listed) | 330,000 tested, 0.33% active | AID 588478, 2011;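 active = mean inhibition over replicate wells above about 20%, limit read from the data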;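 also: 0% = compound-free wells with enzyme and 100% = wells lacking proteasome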
Target sequence (Q9Y5K5 whole entry, looked up): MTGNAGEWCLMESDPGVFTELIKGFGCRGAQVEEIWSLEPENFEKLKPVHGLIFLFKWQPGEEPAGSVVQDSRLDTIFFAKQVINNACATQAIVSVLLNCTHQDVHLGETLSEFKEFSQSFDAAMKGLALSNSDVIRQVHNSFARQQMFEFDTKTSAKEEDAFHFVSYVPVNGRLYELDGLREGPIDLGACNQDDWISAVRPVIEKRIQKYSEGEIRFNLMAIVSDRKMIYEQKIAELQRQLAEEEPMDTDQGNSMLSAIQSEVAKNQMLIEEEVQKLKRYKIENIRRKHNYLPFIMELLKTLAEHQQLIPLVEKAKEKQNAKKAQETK
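Reagent: Ub-AMC substrate; assay system: Proteasome-associated human UCH37 deubiquitinase; controls: no-proteasome and no-compound wells; read-out: % inhibition of Ub-AMC cleavage fluorescence; timing: 30 min preincubation with enzyme, 25 min cleavage at room temperature; signal: AMC fluorescence from Ub-AMC cleavage, excitation 355 nm, emission 460 nm; buffer or medium: Tris-HCl pH 7.4 plus ovalbumin, ATP-MgCl2, DTT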
Starred values were filed as active, the others as inactive. This is a sample that favours compounds with a hit; in the whole collection about 1.9% have one here.

How did CSc1ccccc1-c1nnc(-c2ccc(Cl)cc2Cl)o1 do in these assays?
Rce1 inhib: inactive; MIN6 prolif: -2; PG9 binder: 1; CR mimetic SO: 116; Rev-erbA mod: 13; UCH37 inh: -2

What do the screens show for `COc1ccc(-c2nn(-c3ccccc3)cc2C=NO)cc1`?
UCH37 inh: -1

What do the screens show for `Nc1nnnn1CC(=O)NN=Cc1ccc(-c2cccc(Cl)c2)o1`?
UCH37 inh: -49

What do the screens show for `O=C1NC2(C=Cc3c(ccc4ccccc34)O2)Oc2ccccc21` (centres undefined)?
Rce1 inhib: active; MIN6 prolif: -6; CR mimetic SO: 87; UCH37 inh: -216

Results for N#Cc1c2ccc(OCC(N)=O)cc2n2ccccc12 ?
Rce1 inhib: inactive; MIN6 prolif: 8.1*; PG9 binder: -10; CR mimetic SO: 110; Rev-erbA mod: 1; UCH37 inh: -101

How did O=C(CNC(=S)N(Cc1ccc(F)cc1)C1CCCCC1)NCCN1CCOCC1 do in these assays?
Rce1 inhib: inactive; MIN6 prolif: -3; PG9 binder: -2; CR mimetic SO: 112; Rev-erbA mod: -4; UCH37 inh: -2

How did O=C(CNC(=O)c1ccc(F)cc1)NN=Cc1cc(Br)ccc1OCc1ccccc1 do in these assays?
UCH37 inh: 2

Results for CC(=NNC(=O)CNC(=O)c1ccncc1)c1ccco1 ?
UCH37 inh: 2

What do the screens show for `N=c1c(C(=O)NCc2ccc(F)cc2)cc2c(=O)n3ccccc3nc2n1Cc1cccnc1`?
Rce1 inhib: active; MIN6 prolif: 3; PG9 binder: -2; CR mimetic SO: 102; Rev-erbA mod: -10; UCH37 inh: inactive

Results for COc1ccc(C=NNC(=O)Cc2csc(Nc3cccc(C(F)(F)F)c3)n2)c(OC)c1 ?
UCH37 inh: -2

How did COc1ccc2cc(CN(CC3CCCO3)S(=O)(=O)c3ccccc3)c(=O)[nH]c2c1 (centres undefined) do in these assays?
Rce1 inhib: inactive; MIN6 prolif: -1; PG9 binder: -2; CR mimetic SO: 107; Rev-erbA mod: -5; UCH37 inh: -5

How did CN(Cc1ccccc1)C(=O)c1[nH]cnc1C(=O)N[C@@H](Cc1ccccc1)C(=O)OC(C)(C)C do in these assays?
Rce1 inhib: inactive; MIN6 prolif: -6; PG9 binder: 1; CR mimetic SO: 98; Rev-erbA mod: 3; UCH37 inh: 35*

What do the screens show for `O=S1(=O)N=C(N(CCO)N=C/C=C/c2ccccc2)c2ccccc21`?
UCH37 inh: -6

What do the screens show for `CCN(CC)c1nc(N)c2c(N)nc(OC)cc2c1C#N`?
Rce1 inhib: active; MIN6 prolif: -3; PG9 binder: -3; CR mimetic SO: 106; Rev-erbA mod: 6; UCH37 inh: -23

Results for O=C(O)C1Sc2[nH]c(=O)sc2C2c3ccc(O)cc3OC(=O)C12 (centres undefined) ?
Rce1 inhib: active; MIN6 prolif: 1; PG9 binder: -4; CR mimetic SO: 104; Rev-erbA mod: 8

What do the screens show for `CCCC(=O)N1CCN(c2ccc(NC(=O)c3cc4ccccc4o3)cc2Cl)CC1`?
Rce1 inhib: active; MIN6 prolif: -4; PG9 binder: 1; CR mimetic SO: 130; Rev-erbA mod: 4; UCH37 inh: -2

How did COc1cc(C=NNC(N)=O)ccc1OC(=O)c1ccco1 do in these assays?
UCH37 inh: 1

What do the screens show for `NN=c1sc2ccccc2n1-c1ccccc1`?
UCH37 inh: 4

Results for c1ccc(-c2nc(-n3nc4ccccc4n3)nc3ccccc23)cc1 ?
Rce1 inhib: inactive; MIN6 prolif: -6; PG9 binder: 0; CR mimetic SO: 110; Rev-erbA mod: 2; UCH37 inh: -3

What do the screens show for `COc1ccccc1NC(=O)/C(=C\c1cccnc1)NC(=O)c1ccc(C)cc1`?
Rce1 inhib: active; MIN6 prolif: 0; PG9 binder: 3; CR mimetic SO: 104; Rev-erbA mod: 2

What do the screens show for `COc1ccc(NC(=O)CSc2nncc3ccccc23)cc1`?
Rce1 inhib: inactive; MIN6 prolif: 1; PG9 binder: 2; CR mimetic SO: 100; Rev-erbA mod: -2; UCH37 inh: 12

How did COc1ccc(N2CCN(C(=O)CSc3ncn[nH]3)CC2)cc1 do in these assays?
Rce1 inhib: inactive; MIN6 prolif: -1; PG9 binder: 2; CR mimetic SO: 100; Rev-erbA mod: -6; UCH37 inh: 3

What do the screens show for `O=C(O)CCN1C(=O)/C(=C\c2cccc(Oc3ccccc3)c2)SC1=S`?
Rce1 inhib: inactive; MIN6 prolif: -4; PG9 binder: 0; CR mimetic SO: 106; Rev-erbA mod: -4; UCH37 inh: 21*

Results for COc1cc(C=NNC(=O)CC2(C)OCCCO2)ccc1OCc1ccc(Cl)cc1Cl ?
UCH37 inh: 6

How did CN(C(=O)COC(=O)c1cn(-c2ccccc2)nc1-c1ccccc1)C1CCS(=O)(=O)C1 (centres undefined) do in these assays?
Rce1 inhib: active; MIN6 prolif: 3; PG9 binder: 1; CR mimetic SO: 107; Rev-erbA mod: 6; UCH37 inh: 2

What do the screens show for `COCCCNC(=O)c1ccc2c3c(onc13)-c1ccccc1C2=O`?
Rce1 inhib: inactive; MIN6 prolif: -4; CR mimetic SO: 150; UCH37 inh: 24*

What do the screens show for `N#Cc1ccc(CSc2nnc(-c3c[nH]c4ccccc34)n2-c2ccccc2)cc1`?
Rce1 inhib: active; MIN6 prolif: -3; PG9 binder: 2; CR mimetic SO: 127; Rev-erbA mod: 4; UCH37 inh: 0

Results for CC(=O)c1cccc(OCc2cc(C(=O)NCCC3=CCCCC3)no2)c1 ?
Rce1 inhib: inactive; MIN6 prolif: -1; PG9 binder: -2; CR mimetic SO: 96; Rev-erbA mod: 1; UCH37 inh: 22*

Results for COc1ccc2c(n1)Sc1nc3ccccc3nc1N2 ?
Rce1 inhib: inactive; PG9 binder: -2; CR mimetic SO: 59*; Rev-erbA mod: -5; UCH37 inh: 4

Results for CCOc1ccc(NC(=O)CCSc2ccc(C)cc2)cc1 ?
Rce1 inhib: active; MIN6 prolif: 0; PG9 binder: 0; CR mimetic SO: 109; Rev-erbA mod: 1

Source: PubChem BioAssay
